Data: ChEMBL document CHEMBL3098025, “Optimization of potency and pharmacokinetics of tricyclic indole derived inhibitors of HCV NS5B polymerase. Identification of ester prodrugs with improved oral pharmacokinetics” (Bioorg Med Chem, 2014)

Experiments:
Cynomolgus monkey [1] = experiment: Prodrug conversion in cynomolgus monkey assessed as AUC (0 to 24 hrs) of 6-((6-Chloro-1H-benzo[d]imidazol-5-yl)methyl)-4-fluoro-8-(2-oxo-1,2-dihydropyridin-3-yl)-6H-furo[2,3-e]indole-7-carboxylic acid level at 3 mg/kg, po; format: ADME, organism-based, Macaca fascicularis; parameters: time < 24 hr, dose 3 mg/kg, route oral; conditions: in vivo
Rattus norvegicus [2] = experiment: Prodrug conversion in Sprague-Dawley rat assessed as AUC (0 to 24 hrs) of 6-((6-Chloro-1H-benzo[d]imidazol-5-yl)methyl)-4-fluoro-8-(2-oxo-1,2-dihydropyridin-3-yl)-6H-furo[2,3-e]indole-7-carboxylic acid level at 10 mg/kg, po; format: ADME, organism-based; parameters: time < 24 hr, dose 10 mg/kg, route oral; conditions: in vivo
Summary of the method: (§1)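 Dimethylaminoethyl ester prodrugs were dosed orally to rats at 10 mg/kg in 0.4% methylcellulose.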

Rattus norvegicus [3] = experiment: Prodrug conversion in Sprague-Dawley rat assessed as AUC (0 to 6 hrs) of 6-((6-Chloro-1H-benzo[d]imidazol-5-yl)methyl)-4-fluoro-8-(2-oxo-1,2-dihydropyridin-3-yl)-6H-furo[2,3-e]indole-7-carboxylic acid level at 10 mg/kg, po; format: ADME, organism-based; parameters: time < 6 hr, dose 10 mg/kg, route oral; conditions: in vivo
Summary of the method: (§2)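 Sprague Dawley rats received esters orally at 10 mg/kg in 0.4% methylcellulose, given as trifluoroacetate salts. Plasma levels of both the intact ester prodrug and the acid metabolite were measured. AUC was integrated over 0–6 h after dosing.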

Rattus norvegicus [4] = experiment: Prodrug conversion in Sprague-Dawley rat assessed as AUC (0 to 6 hrs) of parent compound level at 10 mg/kg, po; format: ADME, organism-based; parameters: time < 6 hr, dose 10 mg/kg, route oral; conditions: in vivo; summary of the method: as §2
Hepatitis C virus = experiment: Antiviral activity against HCV1b assessed as inhibition of viral replication; format: functional, organism-based, Hepacivirus hominis; conditions: genotype 1b
Summary of the method: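 In the cell-based HCV replicon assay, viral RNA levels were measured. EC50 is the concentration giving a 50% reduction in replicon RNA.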

[5] = Inhibition of HCV1b NS5B polymerase; parameters: species or system Hepatitis C virus subtype 1b
Liver microsome [6] = experiment: Metabolic stability in human liver microsomes assessed as glutathione adduct formation; format: ADME
Liver microsome [7] = experiment: Metabolic stability in human liver microsomes assessed as oxidation; format: ADME
[8] = AUC (0 to 6 hrs) in cynomolgus monkey at 3 mg/kg, po; format: ADME, organism-based, Macaca fascicularis; parameters: time < 6 hr, dose 3 mg/kg, route oral; conditions: plasma
[9] = AUC (0 to 6 hrs) in Sprague-Dawley rat at 10 mg/kg, po; format: ADME, organism-based; parameters: time < 6 hr, dose 10 mg/kg, route oral; conditions: plasma; summary of the method: as §2
Liver microsome [10] = experiment: Drug metabolism in human liver microsomes assessed as formation of 2-((R)-2-((S)-4-amino-4-carboxybutanamido)-3-(carboxymethylamino)-3-oxopropylthio)-6-(2,5-difluorobenzyl)-3-hydroxy-8-(2-oxo-1,2-dihydropyridin-3-yl)-3,6-dihydro-2H-furo[2,3-e]indole-7-carboxylic acid in presence of glutathione; format: ADME
Liver microsome [11] = experiment: Drug metabolism in human liver microsomes assessed as formation of 6-(2,5-difluorobenzyl)-3-hydroxy-2-(methoxyamino)-8-(2-oxo-1,2-dihydropyridin-3-yl)-3,6-dihydro-2H-furo[2,3-e]indole-7-carboxylic acid in presence of NH2OCH3; format: ADME
Liver microsome [12] = experiment: Drug metabolism in human liver microsomes assessed as formation of 3-(2,5-Difluoro-benzyl)-1-(2-oxo-1,2-dihydro-pyridin-3-yl)-5b,6a-dihydro-3H-6,7-dioxa-3-aza-cyclopropa[b]-as-indacene-2-carboxylic acid; format: ADME
Liver microsome [13] = experiment: Drug metabolism in human liver microsomes assessed as formation of 6-(2,5-difluorobenzyl)-2,3-dihydroxy-8-(2-oxo-1,2-dihydropyridin-3-yl)-3,6-dihydro-2H-furo[2,3-e]indole-7-carboxylic acid in presence of water; format: ADME
Liver microsome [14] = experiment: Drug metabolism in human liver microsomes assessed as formation of 8-(1H-pyrrol-2-yl)-6H-furo[2,3-e]indole-7-carboxylic acid; format: ADME
Cynomolgus monkey [15] = experiment: Prodrug conversion in cynomolgus monkey assessed as AUC (0 to 24 hrs) of 6-((2-Aminoquinolin-4-yl)methyl)-4-fluoro-8-(2-oxo-1,2-dihydropyridin-3-yl)-6H-furo[2,3-e]indole-7-carboxylic acid level at 3 mg/kg, po; format: ADME, organism-based, Macaca fascicularis; parameters: time < 24 hr, dose 3 mg/kg, route oral; conditions: in vivo
Rattus norvegicus [16] = experiment: Prodrug conversion in Sprague-Dawley rat assessed as AUC (0 to 24 hrs) of 6-((2-Aminoquinolin-4-yl)methyl)-4-fluoro-8-(2-oxo-1,2-dihydropyridin-3-yl)-6H-furo[2,3-e]indole-7-carboxylic acid level at 10 mg/kg, po; format: ADME, organism-based; parameters: time < 24 hr, dose 10 mg/kg, route oral; conditions: in vivo; summary of the method: as §1
Cynomolgus monkey [17] = experiment: Prodrug conversion in cynomolgus monkey assessed as AUC (0 to 24 hrs) of 6-((3-Amino-6-fluoro-1H-indazol-5-yl)methyl)-4-fluoro-8-(2-oxo-1,2-dihydropyridin-3-yl)-6H-furo[2,3-e]indole-7-carboxylic acid level at 3 mg/kg, po; format: ADME, organism-based, Macaca fascicularis; parameters: time < 24 hr, dose 3 mg/kg, route oral; conditions: in vivo
Rattus norvegicus [18] = experiment: Prodrug conversion in Sprague-Dawley rat assessed as AUC (0 to 24 hrs) of 6-((3-Amino-6-fluoro-1H-indazol-5-yl)methyl)-4-fluoro-8-(2-oxo-1,2-dihydropyridin-3-yl)-6H-furo[2,3-e]indole-7-carboxylic acid level at 10 mg/kg, po; format: ADME, organism-based; parameters: time < 24 hr, dose 10 mg/kg, route oral; conditions: in vivo; summary of the method: as §1
Plasma = experiment: Metabolic stability in po dosed Sprague-Dawley rat plasma assessed as glutathione adduct formation; format: ADME, organism-based; conditions: in vivo
Summary of the method: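 Plasma samples from the full rat PK study (oral, 3 mg/kg) were analysed for metabolites, including glutathione adducts.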

[19] = Oral bioavailability in Sprague-Dawley rat at 3 mg/kg; format: ADME, organism-based; conditions: in vivo

Question: What does the source list for `CN(C)CCOC(=O)c1c(-c2ccc[nH]c2=O)c2c3occc3c(F)cc2n1Cc1cc2[nH]cnc2cc1Cl.O=C(O)C(F)(F)F`?
Answer: AUC (Cynomolgus monkey [1]): 14 µM·h; AUC (Rattus norvegicus [2]): 208 µM·h; AUC (Rattus norvegicus [3]): 32.5 µM·h; AUC (Rattus norvegicus [4]): 0.5 µM·h; EC50 (Hepatitis C virus): 13 nM

Question: Which results are given for `O=C(O)C(F)(F)F.O=C(OCCN1CCOCC1)c1c(-c2ccc[nH]c2=O)c2c3occc3c(F)cc2n1Cc1cc2[nH]cnc2cc1Cl`?
Answer: AUC (Rattus norvegicus [3]): 5.5 µM·h; AUC (Rattus norvegicus [4]): 0.2 µM·h

Question: For `O=C(O)c1c(-c2ccc[nH]c2=O)c2c3occc3c(F)cc2n1Cc1cc(F)ccc1F`, which EC90 (Hepatitis C virus) is on record?
Answer: Its EC90 is 90 nM.

Question: What about the IC50 [5] of the same compound?
Answer: The IC50 was 2 nM.

Question: What about the Stability (Liver microsome [6]) of the same compound?
Answer: Its Stability is “Stable”.

Question: And the Stability (Liver microsome [7])?
Answer: Its Stability is “Stable”.

Question: Which results are given for `Nc1cc(Cn2c(C(=O)O)c(-c3ccc[nH]c3=O)c3c4occc4c(F)cc32)c2ccccc2n1`?
Answer: AUC(0-t) at 6 h [8]: 0.4 µM·h; AUC(0-t) at 6 h [9]: 24 µM·h; EC50 (Hepatitis C virus): 6 nM; IC50 [5]: 4 nM

Question: Which AUC(0-t) at 6 h [9] does the source give for `O=C(O)c1c(-c2ccc[nH]c2=O)c2c3occc3c(F)cc2n1Cc1cc2[nH]cnc2cc1Cl` here?
Answer: Its AUC(0-t) at 6 h is 1.2 µM·h.

Question: And the EC50 (Hepatitis C virus)?
Answer: The EC50 was 8 nM.

Question: What about the IC50 [5] of the same compound?
Answer: Its IC50 is 6 nM.

Question: For `O=C(O)c1c(-c2ccc[nH]c2=O)c2c3occc3ccc2n1Cc1cc(F)ccc1F`, which EC50 (Hepatitis C virus) is on record?
Answer: Its EC50 is 160 nM.

Question: And the IC50 [5]?
Answer: Its IC50 is 31 nM.

Question: And the Drug metabolism (Liver microsome [10])?
Answer: Its Drug metabolism is “Active”.

Question: What about the Drug metabolism (Liver microsome [11]) of the same compound?
Answer: The Drug metabolism was “Active”.

Question: What about the Drug metabolism (Liver microsome [12]) of the same compound?
Answer: Its Drug metabolism is “Active”.

Question: And the Drug metabolism (Liver microsome [13])?
Answer: Its Drug metabolism is “Active”.

Question: What about the Drug metabolism (Liver microsome [14]) of the same compound?
Answer: Its Drug metabolism is “Active”.

Question: What does the source list for `CN(C)CCOC(=O)c1c(-c2ccc[nH]c2=O)c2c3occc3c(F)cc2n1Cc1cc(N)nc2ccccc12.O=C(O)C(F)(F)F`?
Answer: AUC (Cynomolgus monkey [15]): 17 µM·h; AUC (Rattus norvegicus [16]): 651 µM·h; EC50 (Hepatitis C virus): 7 nM

Question: With `O=C(O)c1c(-c2ccc[nH]c2=O)c2c3occc3c(F)cc2n1Cc1cc2c(=O)cc[nH]c2cc1F` as the compound, how does the EC50 (Hepatitis C virus) read?
Answer: Its EC50 is 7 nM.

Question: What about the IC50 [5] of the same compound?
Answer: The IC50 was 3 nM.

Question: With `CC(CN(C)C)OC(=O)c1c(-c2ccc[nH]c2=O)c2c3occc3c(F)cc2n1Cc1cc2[nH]cnc2cc1Cl.O=C(O)C(F)(F)F` (configuration not stated) as the compound, how does the AUC (Rattus norvegicus [3]) read?
Answer: Its AUC is 32.6 µM·h.

Question: And the AUC (Rattus norvegicus [4])?
Answer: Its AUC is 0.8 µM·h.

Question: Which results are given for `Cn1nc(N)c2cc(Cn3c(C(=O)O)c(-c4ccc[nH]c4=O)c4c5occc5c(F)cc43)c(F)cc21`?
Answer: AUC(0-t) at 6 h [9]: 7.2 µM·h; EC50 (Hepatitis C virus): 20 nM; IC50 [5]: 6 nM

Question: Which AUC(0-t) at 6 h [9] does the source give for `O=C(O)c1c(-c2ccc[nH]c2=O)c2c3occc3c(F)cc2n1Cc1cc2cn[nH]c2cc1Cl` here?
Answer: The AUC(0-t) at 6 h was 5.1 µM·h.

Question: What about the EC50 (Hepatitis C virus) of the same compound?
Answer: The EC50 was 5 nM.

Question: What about the IC50 [5] of the same compound?
Answer: Its IC50 is 3 nM.

Question: For `CN(C)CCOC(=O)c1c(-c2ccc[nH]c2=O)c2c3occc3c(F)cc2n1Cc1cc2c(N)n[nH]c2cc1F.O=C(O)C(F)(F)F`, which AUC (Cynomolgus monkey [17]) is on record?
Answer: The AUC was 4.2 µM·h.

Question: And the AUC (Rattus norvegicus [18])?
Answer: Its AUC is 118 µM·h.

Question: And the EC50 (Hepatitis C virus)?
Answer: Its EC50 is 4 nM.

Question: Which Stability (Plasma) does the source give for `NC(=O)c1ccc(F)c(Cn2c(C(=O)O)c(-c3ccc[nH]c3=O)c3c4occc4c(F)cc32)c1` here?
Answer: The Stability was “Stable”.

Question: What about the bioavailability [19] of the same compound?
Answer: The bioavailability was 1.5%.

Question: What about the AUC(0-t) at 6 h [9] of the same compound?
Answer: The AUC(0-t) at 6 h was 1.7 µM·h.

Question: What about the EC50 (Hepatitis C virus) of the same compound?
Answer: The EC50 was 15 nM.

Question: And the IC50 [5]?
Answer: Its IC50 is 4 nM.

Question: For `O=C([O-])c1c(-c2ccc[nH]c2=O)c2c3occc3c(F)cc2n1Cc1cc2[nH]cnc2cc1Cl.[Na+]`, which AUC (Rattus norvegicus [3]) is on record?
Answer: The AUC was 2.1 µM·h.
